Screens from PubChem BioAssay.
Sampled rows, rich in hits. Any-hit rate of the full collection: about 3.9%.
CHRM1 PAM = human M1 muscarinic receptor positive allosteric modulators, primary screen, CHO-K1 cells, Fluo-8 calcium fluorescence, 1536-well; activation, % at 3 µM; Muscarinic acetylcholine receptor M1 (Homo sapiens), P11229; 360,000 compounds, 0.088% hits; CHO-K1 hM1, ACh EC20; 0% = ACh EC20, 100% = maximal ACh; in the data active = activation above about 19%, passing the limit was not always enough
CHRM1 agonist = human M1 muscarinic receptor agonists, primary screen, Fluo-8 calcium fluorescence, CHO-K1 cells, HTS | Muscarinic acetylcholine receptor M1 (Homo sapiens), P11229 | activation, % at 3 µM | AID 588814, 2011 | 360,000 compounds, 0.33% hits | CHO-K1 hM1, agonist mode; 0% DMSO, 100% acetylcholine EC100;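 active = activation above the run's mean compound activation plus 3 SD, cut at about 16% in these data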;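 note: peak over basal fluorescence ratio within a 140 s kinetic read after compound addition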
TAAR1 antagonist = human TAAR1 antagonists, primary screen, Fluo-8 calcium fluorescence, CHO RD-HGA16 cells; Trace amine-associated receptor 1 (Homo sapiens), Q96RJ0; antagonist; inhibition, % at 3 µM; 360,000 compounds, 1.5% hits;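 active = inhibition above a per-plate cutoff, the mean inhibition of test compounds on that plate plus 3 SD, cut at about 49% in these data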;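 note: 0% = DMSO plus EC80 beta-PEA response and 100% = DMSO alone without agonist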
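Test system – hTAAR1-expressing CHO RD-HGA16 cells, Gα16-coupled · Also added – β-PEA at EC80 concentration, post-compound challenge · Compound – 3 µM, single point · Incubation – dye loading 75 min at 37 °C, then 30 min room temperature · Measured by – Fluo-8 intracellular calcium dye fluorescence, real-time kinetic reads · Benchmarks – vehicle and agonist controls · Replicates – singlicate, one well per test compound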
TAAR1 agonist = human TAAR1 agonists, primary screen, Fluo-8 calcium fluorescence, CHO RD-HGA16 cells. vehicle wells 0%, saturating PEA agonist 100%. activation, % at 3 µM. 360,000 compounds, 0.99% hits. AID 624467, 2012;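 active = activation above the mean activation of all test compounds in the run plus 3 SD, cut at about 38% in these data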
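Test system: RD-HGA16 (CHO) cells co-expressing Gα16 and hTAAR1 / Benchmarks: DMSO vehicle as 0%, PEA at EC100 as 100% / Repeats: no replicates (n 1) / Measure: % activation from peak over basal fluorescence ratio, DMSO-to-PEA scaled / Timing: 17-24 h plating, Fluo-8 75 min 37 °C, 30 min RT / Technique: kinetic Fluo-8 calcium fluorescence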
M1 antag = human M1 muscarinic receptor antagonists, primary screen, CHO-K1 cells, Fluo-8 calcium fluorescence, 1536-well; Muscarinic acetylcholine receptor M1 (Homo sapiens), P11229; CHO-K1 hM1, ACh EC80 antagonist; inhibition, % at 3 µM; 360,000 compounds, 1.3% hits; AID 588852, 2011;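 active = percent inhibition above its own plate's cutoff, namely the mean of that plate's compound wells plus 3 SD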;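 note: peak over basal fluorescence ratio during 140 s after agonist addition; 0% = ACh EC80 plus DMSO and 100% = DMSO alone without agonist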
HTR2A ag = mouse Htr2a agonists via beta-arrestin recruitment, primary screen, cell-based, luminescence | CHO-K1 mHTR2A beta-arrestin complementation; percent of 30 µM serotonin response | 360,000 compounds, 0.66% hits | activation, % at 7.6 µM | 5-hydroxytryptamine receptor 2A (Mus musculus), P35363;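 active = activation above a run cutoff, the mean activation of all tested compounds plus 3 SD, cut at about 14% in these data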;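 note: 0% = plate median of compound wells and 100% = 30 µM serotonin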
Target sequence (P35363 whole entry, looked up): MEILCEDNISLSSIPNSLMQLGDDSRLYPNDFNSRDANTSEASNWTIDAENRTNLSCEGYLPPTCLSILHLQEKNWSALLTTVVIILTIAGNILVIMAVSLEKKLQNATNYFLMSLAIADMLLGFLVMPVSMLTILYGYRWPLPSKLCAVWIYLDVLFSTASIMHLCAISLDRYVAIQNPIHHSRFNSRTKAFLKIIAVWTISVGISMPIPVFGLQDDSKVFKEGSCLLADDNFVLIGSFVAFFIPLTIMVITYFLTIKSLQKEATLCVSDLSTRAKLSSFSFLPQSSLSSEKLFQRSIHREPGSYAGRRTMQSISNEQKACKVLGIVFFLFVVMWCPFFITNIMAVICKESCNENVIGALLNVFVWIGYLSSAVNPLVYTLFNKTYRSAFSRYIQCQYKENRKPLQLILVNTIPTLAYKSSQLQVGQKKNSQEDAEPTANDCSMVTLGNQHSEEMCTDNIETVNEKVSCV
An asterisk follows results filed as active; . = no result shown.

SMILES	CHRM1 PAM	CHRM1 agonist	TAAR1 antagonist	TAAR1 agonist	M1 antag	HTR2A ag
CCOC(=O)C1=C(Cc2ccc(F)cc2)C(=O)c2ccccc2C1=O	1	-1	52*	31	21	1
CCn1c(=O)c(C(=O)NNC(=O)c2ccccc2)c(O)c2ccccc21	2	11	-1	38*	-6	3
CN(CC(=O)Nc1ccccc1C(F)(F)F)C(=O)COc1cccnc1[N+](=O)[O-]	6	-2	-15	7	-4	-1
CC(C)CNC(=S)N1CCC(c2nc(-c3ccc(F)cc3)no2)CC1	-15	-4	23	-1	33*	-2
CCn1c(Cc2ccc(OC)cc2)nnc1SCc1nc2ccccc2c(=O)[nH]1	7	-1	4	1	-11	2
COc1cccc(-n2c(SCC(=O)NC3CC3)nc3ccccc3c2=O)c1	7	0	-16	4	-10	-5
COC(=O)C1=C(C)N(Cc2cccc(C(F)(F)F)c2)C(=NCc2ccc(C(F)(F)F)cc2)NC1c1ccccc1 (stereo not drawn)	.	.	19	10	.	.
CC(C)NC(=O)c1cc(C2CCCCN2S(=O)(=O)c2ccccc2)on1 (stereo not drawn)	-12	-8	-15	1	11	1
CCOc1ccc(N(C)c2ccc(/C=C3/SC(=S)NC3=O)cc2)cc1	4	5	59*	24	-8	7
CCC(C)(C)NC(=O)c1ccc(S(=O)(=O)N2CCCCCC2)cc1	13	-6	-5	2	-15	-1
COc1ccc(C(=O)CCC(=O)NCCc2ccccc2F)cc1	11	-3	71*	39*	-14	-4
Cc1ccc2c(COC(=O)c3ccccc3OC(F)F)cc(=O)oc2c1	9	-1	54*	8	-7	1
CN(C)S(=O)(=O)c1cccc(CSCc2cccc(S(=O)(=O)N(C)C)c2)c1	-13	2	32	5	38*	8
O=S(=O)(c1ccc(Cl)c(S(=O)(=O)N2CCCC2)c1)N1CCCC1	-2	-5	-18	6	38*	1
C=CCN(CC(O)c1cccc([N+](=O)[O-])c1)C(C)CCc1ccccc1 (stereo not drawn)	-24	-7	0	0	39*	0
CN1CCC(N2CCN(C3CN(CCc4ccccc4)S(=O)(=O)C3)CC2)CC1 (stereo not drawn)	10	-6	-11	7	-8	-1
CCN(CC(=O)Nc1c(F)cccc1F)C(=O)CN(C)S(=O)(=O)c1ccc(F)cc1	4	-2	-17	0	-4	-7
COc1cccc(Nc2nc(C(N)c3ccccc3Cl)cs2)n1 (stereo not drawn)	11	5	19	23	-12	0
Cc1ccc(C(=O)Nc2ccc(S(=O)(=O)NCc3ccco3)cc2)cc1	6	-5	-12	7	-5	-6
CCCOC(=O)c1ccc(Oc2cn[nH]c2-c2ccc(OCC(=O)NN)cc2O)cc1	18	6	4	6	-16	5
CCCCOCC1CN(CCCC)S(=O)(=O)c2c(cccc2Sc2ccc(OC)c(OC)c2)O1 (stereo not drawn)	.	.	-19	0	.	.
CCOC(=O)[C@H]1[C@H]2COc3ccccc3[C@@H]2N2C(=O)c3cc(F)ccc3NC(=O)[C@@]12C	-28	-11	-6	9	24	0
S=c1[nH]nc(-c2cc(-c3ccccc3)n[nH]2)n1/N=C/C(Br)=C/c1ccccc1	8	3	-38	-2	-6	1
CCCCN(C)c1c(C)nc2ccc(C(=O)Nc3cc(-c4ccccc4)ccc3OC)cn12	8	1	-22	-1	-10	-7
CCOC(=O)c1cn(Cc2ccc(C)cc2)c2cc(F)ccc2c1=O	18	17*	-30	3	-10	-1
SMILES	CHRM1 PAM	CHRM1 agonist	TAAR1 antagonist	TAAR1 agonist	M1 antag	HTR2A ag
CCCCCc1c(-c2ccc(F)cc2F)ncn1CCc1ccccc1OC	.	.	33	7	.	-7
O=C(CN1CCCCC1)N1CCCc2c1c(=O)oc1ccc(OCc3ccccc3)cc21	-11	-5	-11	6	9	-5
O=C(Nc1ccc(S(=O)(=O)C(F)F)cc1)c1cccc(S(=O)(=O)N2CCOCC2)c1	-15	1	60*	36	14	-2
CCOc1ccccc1CNC(=O)C1CCCN(c2nnc(C)c3c(C)n(-c4ccccc4)nc23)C1 (stereo not drawn)	-19	-6	22	1	43*	2
CCOc1cc(CNCCO)cc(Br)c1OCc1ccccc1Cl	13	2	18	46*	-1	-7
CN(C)C(CNC(=O)c1ccc(S(=O)(=O)Nc2ccccc2)cc1)c1ccco1 (stereo not drawn)	-17	-6	14	11	27*	-5
O=C(NCC1CCCO1)c1ccc2c(c1)N(Cc1ccccc1)C(=O)CS2 (stereo not drawn)	-21	-5	-4	4	45*	-2
O=C(c1ccc(Cl)c(S(=O)(=O)N2CCOCC2)c1)N1CCCCCC1	16	-4	6	5	-12	3
COc1cccc(C(=O)Nc2ccc3c(cc2=O)[C@@H](NC(C)=O)CCc2cc(OC)c(OC)c(OC)c2-3)c1	8	-3	.	.	-5	16*
O=C(N=C1SC2CS(=O)(=O)CC2N1c1ccc(F)c(Cl)c1)C1CCCO1 (stereo not drawn)	0	-1	-13	0	2	-4
COc1ccc(/C(C)=N/NC(=S)NCCc2ccccc2)c(O)c1	-6	-3	9	8	-1	-7
CCCn1c(SCC(=O)N(CC)c2c(N)n(Cc3ccccc3)c(=O)[nH]c2=O)nnc1-c1ccncc1	5	-3	-5	2	-6	-1
COc1ccc(CCC(=O)OCC(=O)Nc2sccc2C(N)=O)cc1	-19	2	28	11	39*	3
CN(CC(=O)Nc1ccc(F)cc1)C(=O)c1cn(-c2ccccc2)nc1-c1cccs1	-1	-4	51*	17	6	-1
C=CCn1c(SCCC)nc(O)cc1=O	-2	2	-17	61*	-2	-3
